Measured values: ChEMBL document CHEMBL4393705, “New chalcone-sulfonamide hybrids exhibiting anticancer and antituberculosis activity” (Eur J Med Chem, 2019)

Legend:
Staphylococcus aureus = test: Antibacterial activity against Staphylococcus aureus measured every 120 mins for 36 hrs by LB broth two-fold serial dilution method; assay type: functional
Outline: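 Panel of 12 laboratory and clinical S. aureus strains with varied drug-susceptibility patterns. Compounds were two-fold serially diluted in LB broth from a maximum of 32 mg/L. Growth was followed by OD600 every 120 min for 36 h. Vancomycin was the positive control, and runs were in duplicate.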

[1] = tested on: Mycolicibacterium smegmatis; test: Antibacterial activity against Mycobacterium smegmatis MC2 155 measured after 48 hrs by agar dilution SPOTi assay; assay type: functional; conditions: MC2 155, 48 h
Outline: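 SPOTi agar dilution on Middlebrook 7H10 without OADC. Cells were passaged in Middlebrook 7H9 and then spotted. Compounds were tested at 100, 50, 20, 10 and 5 mg/L, with kanamycin as positive control. Plates were incubated 48 h at 37°C. MIC was taken as the lowest concentration with no visible growth.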

SK-OV-3 = test: Anticancer activity against human SKOV3 cells assessed as cell growth inhibition measured after 48 hrs by SRB assay; assay type: functional; conditions: SK-OV-3, 48 h
Outline: (§1)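 NCI 60-cell screen, five-dose mode at 100, 10, 1.0, 0.1 and 0.01 µM. Cells grown in RPMI-1640 with 5% FBS and 2 mM L-glutamine, seeded and held 24 h at 37°C, 5% CO2, then exposed for 48 h. Fixed with cold TCA (10% final), stained with 0.4% SRB and read at 515 nm. Time-zero plates were used. GI50 is the concentration giving 50% lower net protein increase than control.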

UO-31 = test: Anticancer activity against human UO31 cells assessed as cell growth inhibition measured after 48 hrs by SRB assay; assay type: functional; conditions: UO-31, 48 h; for CC50: read-out: LC50 (the source's name); outline: as §1
M14 = test: Anticancer activity against human M14 cells assessed as cell growth inhibition measured after 48 hrs by SRB assay; assay type: functional; conditions: M14, 48 h; for CC50: read-out: LC50 (the source's name)
Outline: (§2)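 NCI-60 five-dose screen at 100, 10, 1.0, 0.1 and 0.01 µM final. Cells in RPMI-1640 with 5% FBS and 2 mM glutamine were seeded 24 h ahead at 37°C, 5% CO2. Compound exposure was 48 h, followed by TCA fixation and SRB staining, read at 515 nm. GI50 is the concentration giving 50% lower net protein increase than control, using time-zero plates.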

U-251 = test: Anticancer activity against human U251 cells assessed as cell growth inhibition measured after 48 hrs by SRB assay; assay type: functional; conditions: U-251, 48 h; outline: as §1
[2] = Selectivity index, ratio of LC50 for mouse 3T3 cells to MIC for Mycobacterium tuberculosis H37Rv ATCC27294; assay type: toxicity; conditions: read-out: Selectivity Index
SK-MEL-2 = test: Anticancer activity against human SK-MEL-2 cells assessed as cell growth inhibition measured after 48 hrs by SRB assay; assay type: functional; conditions: SK-MEL-2, 48 h; for CC50: read-out: LC50 (the source's name); outline: as §1
MCF7 = test: Anticancer activity against human MCF7 cells assessed as cell growth inhibition measured after 48 hrs by SRB assay; assay type: functional; conditions: MCF7, 48 h; outline: as §2
HL-60 = test: Anticancer activity against human HL60 cells assessed as cell growth inhibition measured after 48 hrs by SRB assay; assay type: functional; conditions: HL-60, 48 h; for CC50: read-out: LC50 (the source's name); outline: as §2
PC-3 = test: Anticancer activity against human PC3 cells assessed as cell growth inhibition measured after 48 hrs by SRB assay; assay type: functional; conditions: PC-3, 48 h; outline: as §2
NCI-H226 = test: Anticancer activity against human NCI-H226 cells assessed as cell growth inhibition measured after 48 hrs by SRB assay; assay type: functional; conditions: NCI-H226, 48 h; for CC50: read-out: LC50 (the source's name); outline: as §2
LOX IMVI = test: Anticancer activity against human LOXIMVI cells assessed as cell growth inhibition measured after 48 hrs by SRB assay; assay type: functional; outline: as §2
MOLT-4 = test: Anticancer activity against human MOLT4 cells assessed as cell growth inhibition measured after 48 hrs by SRB assay; assay type: functional; conditions: MOLT-4, 48 h; outline: as §2
RPMI-8226 = test: Anticancer activity against human RPMI8226 cells assessed as cell growth inhibition measured after 48 hrs by SRB assay; assay type: functional; conditions: RPMI-8226, 48 h; for CC50: read-out: LC50 (the source's name); outline: as §2
SR = test: Anticancer activity against human SR cells assessed as cell growth inhibition measured after 48 hrs by SRB assay; assay type: functional; outline: as §1
A498 = test: Anticancer activity against human A498 cells assessed as cell growth inhibition measured after 48 hrs by SRB assay; assay type: functional; conditions: A498, 48 h; for CC50: read-out: LC50 (the source's name); outline: as §2
CAKI-1 = test: Anticancer activity against human Caki1 cells assessed as cell growth inhibition measured after 48 hrs by SRB assay; assay type: functional; conditions: CAKI-1, 48 h; outline: as §2
SF-268 = test: Anticancer activity against human SF268 cells assessed as cell growth inhibition measured after 48 hrs by SRB assay; assay type: functional; conditions: SF-268, 48 h; outline: as §2
SNB-19 = test: Anticancer activity against human SNB19 cells assessed as cell growth inhibition measured after 48 hrs by SRB assay; assay type: functional; conditions: SNB-19, 48 h; outline: as §1
NCI-H522 = test: Anticancer activity against human NCI-H522 cells assessed as cell growth inhibition measured after 48 hrs by SRB assay; assay type: functional; conditions: NCI-H522, 48 h; for CC50: read-out: LC50 (the source's name); outline: as §2
OVCAR-3 = test: Anticancer activity against human OVCAR3 cells assessed as cell growth inhibition measured after 48 hrs by SRB assay; assay type: functional; conditions: OVCAR-3, 48 h; outline: as §2
MDA-MB-435 = test: Anticancer activity against human MDA-MB-435 cells assessed as cell growth inhibition measured after 48 hrs by SRB assay; assay type: functional; conditions: MDA-MB-435, 48 h; outline: as §2
OVCAR-4 = test: Anticancer activity against human OVCAR4 cells assessed as cell growth inhibition measured after 48 hrs by SRB assay; assay type: functional; conditions: OVCAR-4, 48 h; outline: as §2
MDA-MB-231 = test: Anticancer activity against human MDA-MB-231 cells assessed as cell growth inhibition measured after 48 hrs by SRB assay; assay type: functional; conditions: MDA-MB-231, 48 h; outline: as §2
NCI/ADR-RES = test: Anticancer activity against human NCI/ADR-RES cells assessed as cell growth inhibition measured after 48 hrs by SRB assay; assay type: functional; outline: as §2
HT-29 = test: Anticancer activity against human HT-29 cells assessed as cell growth inhibition measured after 48 hrs by SRB assay; assay type: functional; conditions: HT-29, 48 h; outline: as §2
BT-549 = test: Anticancer activity against human BT549 cells assessed as cell growth inhibition measured after 48 hrs by SRB assay; assay type: functional; conditions: BT-549, 48 h; outline: as §2
NCI-H23 = test: Anticancer activity against human NCI-H23 cells assessed as cell growth inhibition measured after 48 hrs by SRB assay; assay type: functional; conditions: NCI-H23, 48 h; outline: as §2

For COc1ccc(C(=O)/C=C/c2ccc(Cl)cc2)cc1S(N)(=O)=O, the MIC (Staphylococcus aureus) was > 57 µM, the MIC [1] was > 175 µM and the GI50 (SK-OV-3) was 5.96 µM. It also gave an LC50 (concentration killing 50% of cells relative to time zero) (SK-OV-3) of 43.1 µM, a GI50 (UO-31) of 1890 nM and a CC50 (UO-31) of 22 µM. The GI50 (M14) was 2130 nM, the CC50 (M14) was 21.2 µM and the GI50 (U-251) was 1960 nM. It also gave an LC50 (U-251) of 9.33 µM, a selectivity ratio [2] of 0.29 and a GI50 (SK-MEL-2) of 12.4 µM. The CC50 (SK-MEL-2) was 53.2 µM, the GI50 (MCF7) was 1300 nM and the LC50 (MCF7) was > 100 µM. For the same molecule, the GI50 (HL-60) was 3.08 µM, the CC50 (HL-60) was > 100 µM and the GI50 (PC-3) was 2240 nM. It also gave an LC50 (PC-3) of 17 µM, a GI50 (NCI-H226) of 3660 nM and a CC50 (NCI-H226) of 95.7 µM. It also gave a GI50 (LOX IMVI) of 1280 nM, an LC50 (concentration giving 50% net cell kill) (LOX IMVI) of 5.47 µM and a GI50 (MOLT-4) of 2.93 µM. The LC50 (MOLT-4) was > 100 µM, the GI50 (RPMI-8226) was 2610 nM and the CC50 (RPMI-8226) was > 100 µM. For the same molecule, the GI50 (SR) was 860 nM, the LC50 (concentration giving 50% net cell kill) (SR) was > 100 µM and the GI50 (A498) was 10.4 µM. The CC50 (A498) was 47.1 µM, the GI50 (CAKI-1) was 2.72 µM and the LC50 (CAKI-1) was 32.5 µM. For the same molecule, the GI50 (SF-268) was 3130 nM, the LC50 (concentration giving 50% net cell kill) (SF-268) was 38.3 µM and the GI50 (SNB-19) was 3100 nM. The LC50 (SNB-19) was 33.4 µM, the GI50 (NCI-H522) was 1930 nM and the CC50 (NCI-H522) was 12.1 µM. It also gave a GI50 (OVCAR-3) of 2040 nM, an LC50 (OVCAR-3) of 9.7 µM and a GI50 (MDA-MB-435) of 4.34 µM. For the same molecule, the LC50 (concentration killing 50% of cells present at time zero) (MDA-MB-435) was 41.6 µM, the GI50 (OVCAR-4) was 3.47 µM and the LC50 (OVCAR-4) was 40.4 µM. The GI50 (MDA-MB-231) was 3.48 µM, the LC50 (MDA-MB-231) was 40.1 µM and the GI50 (NCI/ADR-RES) was 3.64 µM. For the same molecule, the LC50 (NCI/ADR-RES) was > 100 µM, the GI50 (HT-29) was 3.26 µM and the LC50 (concentration giving 50% net cell kill) (HT-29) was 84 µM. The GI50 (BT-549) was 2290 nM, the LC50 (BT-549) was 27.3 µM and the GI50 (NCI-H23) was 2540 nM. For the same molecule, the LC50 (NCI-H23) was 40.9 µM.

With COc1ccc(C(=O)/C=C/c2ccc(Cl)cc2)cc1S(=O)(=O)Nc1c(N)nc(SC)[nH]c1=O the MIC (Staphylococcus aureus) was > 57 µM, the MIC [1] was > 175 µM and the GI50 (SK-OV-3) was 3.65 µM. It also gave an LC50 (concentration killing 50% of cells relative to time zero) (SK-OV-3) of 36.6 µM, a GI50 (UO-31) of 1890 nM and a CC50 (UO-31) of 12.9 µM. The GI50 (M14) was 2000 nM, the CC50 (M14) was 15.7 µM and the GI50 (U-251) was 1580 nM. For the same molecule, the LC50 (U-251) was 6.16 µM, the selectivity ratio [2] was 0.65 and the GI50 (SK-MEL-2) was 12.8 µM. For the same molecule, the CC50 (SK-MEL-2) was 61.1 µM, the GI50 (MCF7) was 1970 nM and the LC50 (MCF7) was > 100 µM. The GI50 (HL-60) was 3.2 µM, the CC50 (HL-60) was > 100 µM and the GI50 (PC-3) was 2530 nM. The LC50 (PC-3) was 32.8 µM, the GI50 (NCI-H226) was 2340 nM and the CC50 (NCI-H226) was 52.9 µM. The GI50 (LOX IMVI) was 1630 nM, the LC50 (concentration giving 50% net cell kill) (LOX IMVI) was 6.34 µM and the GI50 (MOLT-4) was 3.71 µM. For the same molecule, the LC50 (MOLT-4) was > 100 µM, the GI50 (RPMI-8226) was 2170 nM and the CC50 (RPMI-8226) was > 100 µM. The GI50 (SR) was 3570 nM, the LC50 (concentration giving 50% net cell kill) (SR) was > 100 µM and the GI50 (A498) was 10.6 µM. The CC50 (A498) was 47.6 µM, the GI50 (CAKI-1) was 3.83 µM and the LC50 (CAKI-1) was 79.5 µM. The GI50 (SF-268) was 2690 nM, the LC50 (concentration giving 50% net cell kill) (SF-268) was 36.1 µM and the GI50 (SNB-19) was 2520 nM. For the same molecule, the LC50 (SNB-19) was 32.2 µM, the GI50 (NCI-H522) was 1880 nM and the CC50 (NCI-H522) was 8.83 µM. For the same molecule, the GI50 (OVCAR-3) was 1940 nM, the LC50 (OVCAR-3) was 8 µM and the GI50 (MDA-MB-435) was 2.95 µM. It also gave an LC50 (concentration killing 50% of cells present at time zero) (MDA-MB-435) of 48 µM, a GI50 (OVCAR-4) of 4.5 µM and an LC50 (OVCAR-4) of 43.6 µM. For the same molecule, the GI50 (MDA-MB-231) was 3.42 µM, the LC50 (MDA-MB-231) was 40.3 µM and the GI50 (NCI/ADR-RES) was 40.1 µM. For the same molecule, the LC50 (NCI/ADR-RES) was > 100 µM, the GI50 (HT-29) was 2.93 µM and the LC50 (concentration giving 50% net cell kill) (HT-29) was 45.3 µM. It also gave a GI50 (BT-549) of 1630 nM, an LC50 (BT-549) of 6.17 µM and a GI50 (NCI-H23) of 2530 nM. For the same molecule, the LC50 (NCI-H23) was 40.4 µM.
